Converted amounts (≈) assume the structure as drawn.
Assays:
CYP1B1 = biological target: T1, CYP1B1 (Homo sapiens, UniProt Q16678); assay: Inhibition of human liver CYP1B1 expressed in Saccharomyces cerevisiae YY7 microsomal membranes at 1 uM using 7-ethoxyresorufin as substrate after 10 mins by fluorescence assay relative to control; details: probe 7-ethoxyresorufin
T1 sequence (Q16678 whole entry): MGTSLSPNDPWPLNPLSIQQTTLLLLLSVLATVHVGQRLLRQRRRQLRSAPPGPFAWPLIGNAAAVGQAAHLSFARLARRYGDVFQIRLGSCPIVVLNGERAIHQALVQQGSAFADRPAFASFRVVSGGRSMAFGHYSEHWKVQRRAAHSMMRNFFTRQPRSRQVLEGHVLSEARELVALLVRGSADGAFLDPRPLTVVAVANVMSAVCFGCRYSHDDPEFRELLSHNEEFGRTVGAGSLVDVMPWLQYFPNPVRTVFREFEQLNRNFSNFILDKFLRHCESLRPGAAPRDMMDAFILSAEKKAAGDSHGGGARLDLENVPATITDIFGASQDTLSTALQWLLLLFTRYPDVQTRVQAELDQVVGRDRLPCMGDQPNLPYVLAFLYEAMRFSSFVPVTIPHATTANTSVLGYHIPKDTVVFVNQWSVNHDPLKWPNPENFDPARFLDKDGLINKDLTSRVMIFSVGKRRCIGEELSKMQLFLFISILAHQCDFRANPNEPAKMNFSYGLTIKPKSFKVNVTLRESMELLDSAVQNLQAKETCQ

[1] = Solubility of the compound in pH 6.8 simulated intestinal fluid; type: physicochemical
[2] = Solubility of the compound in pH 7.4 PBS buffer; type: physicochemical
[3] = Solubility of the compound in pH 1.2 simulated gastric fluid; type: physicochemical
Cytochrome P450 1B1 [4] = biological target: T2, Cytochrome P450 1B1 (Homo sapiens, UniProt Q16678); assay: Inhibition of human liver CYP1B1 expressed in Saccharomyces cerevisiae YY7 microsomal membranes at 5 to 10 uM using 7-ethoxyresorufin as substrate after 10 mins by fluorescence assay
T2 sequence (Q16678 whole entry): T1 sequence (Q16678 whole entry)
Procedure, shortened: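 Single-concentration screen on CYP1B1 yeast microsomes at 5 µM (10 µM per methods), with 7-ER under the regenerating-system endpoint format: 10 min at 37 °C. Percentage inhibition versus a DMSO control; each compound tested twice.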

Cytochrome P450 2D6 = Cytochrome P450 2D6 (Homo sapiens, UniProt P10635); assay: Inhibition of human liver CYP2D6 expressed in Saccharomyces cerevisiae YY7 microsomal membranes using EOMCC as substrate after 10 mins by fluorescence assay; type: ADME, Microsomal Membrane
Cytochrome P450 2D6, sequence (P10635 whole entry, canonical isoform): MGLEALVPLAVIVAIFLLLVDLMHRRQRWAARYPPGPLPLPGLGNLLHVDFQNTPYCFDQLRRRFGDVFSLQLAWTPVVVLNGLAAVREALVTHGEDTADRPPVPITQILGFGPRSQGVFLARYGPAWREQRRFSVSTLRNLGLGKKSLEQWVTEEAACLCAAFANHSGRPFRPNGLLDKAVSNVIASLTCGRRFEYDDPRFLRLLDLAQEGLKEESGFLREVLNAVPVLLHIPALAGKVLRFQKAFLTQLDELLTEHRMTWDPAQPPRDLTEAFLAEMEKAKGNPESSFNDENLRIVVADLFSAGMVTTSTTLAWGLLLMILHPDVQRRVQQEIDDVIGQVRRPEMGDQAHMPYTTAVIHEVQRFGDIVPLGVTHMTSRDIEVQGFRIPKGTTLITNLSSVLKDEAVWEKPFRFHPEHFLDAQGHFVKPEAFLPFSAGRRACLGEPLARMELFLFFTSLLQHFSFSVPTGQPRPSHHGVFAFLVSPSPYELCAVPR
Procedure, shortened: (§1)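 Yeast microsomes (YY7 strain carrying human reductase) held 0.5 pmol CYP with an NADP+/glucose-6-phosphate/G6PDH regenerating system in KPi. Fluorogenic substrate per isoform: 7-ER, CEC, EOMCC or DBF. Six serial 1:20 dilutions were tested, DMSO ≤0.5%. Reactions ran 10 min at 37 °C and were stopped with Tris-acetonitrile. Endpoint fluorescence (530/590 nm for resorufin) was fitted by 4-parameter sigmoid. Triplicate, ≥3 experiments.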

Cytochrome P450 1B1 [5] = biological target: T2, Cytochrome P450 1B1; assay: Inhibition of CYP1B1 in human A2780cis cells assessed as potentiation of cisplatin-induced cytotoxicity at 2 times CYP1B1 inhibitory IC50 by MTT assay; type: cell-based
Cytochrome P450 1B1 [6] = biological target: T2, Cytochrome P450 1B1; assay: Inhibition of human liver CYP1B1 expressed in HEK293 cells using CEC as substrate preincubated for 30 mins followed by substrate addition measured after 60 mins by fluorescence assay; type: cell-based
Procedure, shortened: (§2)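 HEK293 cells adapted to suspension were lipid-transfected with pCDM/hCYP1B1, used 24–48 h later and resuspended at 4×10^6/mL. Wells of 100–200×10^3 cells, in triplicate, were preincubated with compound (1 nM–30 µM) for 30 min at 37 °C, 8% CO2. Substrate followed: 7-ER at 5 µM or CEC. Fluorescence was read over 60 min and IC50 obtained by sigmoidal fit.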

Cytochrome P450 1A2 = biological target: T3, Cytochrome P450 1A2 (Homo sapiens, UniProt P05177); assay: Inhibition of human liver CYP1A2 expressed in Saccharomyces cerevisiae YY7 microsomal membranes using CEC as substrate after 10 mins by fluorescence assay; type: ADME, Microsomal Membrane; procedure, shortened: as §1
T3 sequence (P05177 whole entry): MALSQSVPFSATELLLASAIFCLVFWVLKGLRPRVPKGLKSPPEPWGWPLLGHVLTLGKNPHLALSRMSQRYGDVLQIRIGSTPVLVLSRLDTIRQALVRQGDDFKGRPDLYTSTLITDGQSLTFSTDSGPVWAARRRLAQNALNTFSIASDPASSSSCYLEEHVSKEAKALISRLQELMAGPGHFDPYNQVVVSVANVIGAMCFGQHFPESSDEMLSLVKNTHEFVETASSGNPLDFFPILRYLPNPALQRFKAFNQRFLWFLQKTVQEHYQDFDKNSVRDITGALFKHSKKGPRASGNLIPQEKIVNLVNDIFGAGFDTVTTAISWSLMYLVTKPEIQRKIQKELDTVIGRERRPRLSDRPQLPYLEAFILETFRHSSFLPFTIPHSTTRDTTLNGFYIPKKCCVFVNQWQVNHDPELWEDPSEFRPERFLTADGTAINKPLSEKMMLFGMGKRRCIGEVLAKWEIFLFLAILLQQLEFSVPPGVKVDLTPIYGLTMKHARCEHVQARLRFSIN

Cytochrome P450 2C19 = Cytochrome P450 2C19 (Homo sapiens, UniProt P33261); assay: Inhibition of human liver CYP2C19 expressed in Saccharomyces cerevisiae YY7 microsomal membranes using DBF as substrate after 10 mins by fluorescence assay; type: ADME, Microsomal Membrane
Cytochrome P450 2C19, sequence (P33261 whole entry): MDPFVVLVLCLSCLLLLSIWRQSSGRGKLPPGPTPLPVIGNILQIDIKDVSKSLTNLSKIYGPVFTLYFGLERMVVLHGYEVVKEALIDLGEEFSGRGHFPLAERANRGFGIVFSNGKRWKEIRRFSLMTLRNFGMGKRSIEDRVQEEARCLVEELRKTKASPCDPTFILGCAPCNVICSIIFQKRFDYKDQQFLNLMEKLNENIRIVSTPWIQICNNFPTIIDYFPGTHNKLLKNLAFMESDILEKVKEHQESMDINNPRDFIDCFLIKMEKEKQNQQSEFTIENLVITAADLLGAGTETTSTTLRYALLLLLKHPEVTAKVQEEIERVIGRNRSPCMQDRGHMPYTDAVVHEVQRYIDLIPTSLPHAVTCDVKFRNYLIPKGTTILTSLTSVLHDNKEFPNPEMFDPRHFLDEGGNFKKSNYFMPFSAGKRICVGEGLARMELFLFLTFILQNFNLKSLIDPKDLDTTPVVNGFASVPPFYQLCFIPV

Cytochrome P450 1A1 = biological target: T4, Cytochrome P450 1A1 (Homo sapiens, UniProt P04798); assay: Inhibition of human liver CYP1A1 expressed in Saccharomyces cerevisiae YY7 microsomal membranes using 7-ethoxyresorufin as substrate after 10 mins by fluorescence assay; type: ADME, Microsomal Membrane; procedure, shortened: as §1
T4 sequence (P04798 whole entry): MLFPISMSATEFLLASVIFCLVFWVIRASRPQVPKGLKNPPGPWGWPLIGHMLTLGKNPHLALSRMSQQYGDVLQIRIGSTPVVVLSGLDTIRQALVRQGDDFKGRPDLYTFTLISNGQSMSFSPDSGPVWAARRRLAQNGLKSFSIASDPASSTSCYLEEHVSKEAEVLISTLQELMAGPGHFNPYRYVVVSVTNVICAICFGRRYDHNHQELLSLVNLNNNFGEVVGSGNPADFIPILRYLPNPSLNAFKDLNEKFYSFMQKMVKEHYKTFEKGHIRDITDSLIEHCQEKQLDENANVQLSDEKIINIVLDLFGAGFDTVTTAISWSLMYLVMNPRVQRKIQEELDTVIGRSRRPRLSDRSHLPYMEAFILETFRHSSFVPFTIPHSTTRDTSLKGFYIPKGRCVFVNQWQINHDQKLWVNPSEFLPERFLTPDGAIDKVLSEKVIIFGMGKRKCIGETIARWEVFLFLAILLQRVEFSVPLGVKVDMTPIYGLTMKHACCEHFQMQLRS

Cytochrome P450 1B1 [7] = biological target: T2, Cytochrome P450 1B1; assay: Inhibition of human liver CYP1B1 expressed in HEK293 cells using 7-ethoxyresorufin as substrate preincubated for 30 mins followed by substrate addition measured after 60 mins by fluorescence assay; type: cell-based; procedure, shortened: as §2
Cytochrome P450 2C9 = Cytochrome P450 2C9 (Homo sapiens, UniProt P11712); assay: Inhibition of human liver CYP2C9 expressed in Saccharomyces cerevisiae YY7 microsomal membranes using DBF as substrate after 10 mins by fluorescence assay; type: ADME, Microsomal Membrane
Cytochrome P450 2C9, sequence (P11712 whole entry): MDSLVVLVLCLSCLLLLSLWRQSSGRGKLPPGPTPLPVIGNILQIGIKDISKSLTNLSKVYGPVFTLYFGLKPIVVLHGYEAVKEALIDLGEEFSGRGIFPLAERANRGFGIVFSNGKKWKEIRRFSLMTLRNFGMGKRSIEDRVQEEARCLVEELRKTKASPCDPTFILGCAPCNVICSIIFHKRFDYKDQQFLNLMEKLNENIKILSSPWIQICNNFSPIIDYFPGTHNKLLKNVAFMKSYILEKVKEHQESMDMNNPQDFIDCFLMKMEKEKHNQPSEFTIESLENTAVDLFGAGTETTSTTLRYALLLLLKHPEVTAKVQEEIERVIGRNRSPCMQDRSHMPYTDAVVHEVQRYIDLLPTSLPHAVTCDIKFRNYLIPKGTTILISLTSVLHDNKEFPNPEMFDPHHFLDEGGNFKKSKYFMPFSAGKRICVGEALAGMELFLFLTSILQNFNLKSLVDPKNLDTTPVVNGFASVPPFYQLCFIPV

Cytochrome P450 1B1 [8] = biological target: T2, Cytochrome P450 1B1; assay: Inhibition of human liver CYP1B1 expressed in Saccharomyces cerevisiae YY7 microsomal membranes using 7-ethoxyresorufin as substrate after 10 mins by fluorescence assay; procedure, shortened: as §1
Cytochrome P450 1B1 [9] = biological target: T2, Cytochrome P450 1B1; assay: Inhibition of human liver CYP1B1 expressed in Saccharomyces cerevisiae YY7 cells using 7-ethoxyresorufin as substrate after 10 mins by fluorescence assay; type: cell-based
Procedure, shortened: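 Live S. cerevisiae YY7 carrying human CYP1B1 was grown in YP-galactose. Cells were harvested 16–20 h after induction, washed in TE (pH 7.4) and diluted 1:10.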

Cytochrome P450 3A4 = Cytochrome P450 3A4 (Homo sapiens, UniProt P08684); assay: Inhibition of human liver CYP3A4 expressed in Saccharomyces cerevisiae YY7 microsomal membranes using DBF as substrate after 10 mins by fluorescence assay; type: ADME, Microsomal Membrane
Cytochrome P450 3A4, sequence (P08684 whole entry): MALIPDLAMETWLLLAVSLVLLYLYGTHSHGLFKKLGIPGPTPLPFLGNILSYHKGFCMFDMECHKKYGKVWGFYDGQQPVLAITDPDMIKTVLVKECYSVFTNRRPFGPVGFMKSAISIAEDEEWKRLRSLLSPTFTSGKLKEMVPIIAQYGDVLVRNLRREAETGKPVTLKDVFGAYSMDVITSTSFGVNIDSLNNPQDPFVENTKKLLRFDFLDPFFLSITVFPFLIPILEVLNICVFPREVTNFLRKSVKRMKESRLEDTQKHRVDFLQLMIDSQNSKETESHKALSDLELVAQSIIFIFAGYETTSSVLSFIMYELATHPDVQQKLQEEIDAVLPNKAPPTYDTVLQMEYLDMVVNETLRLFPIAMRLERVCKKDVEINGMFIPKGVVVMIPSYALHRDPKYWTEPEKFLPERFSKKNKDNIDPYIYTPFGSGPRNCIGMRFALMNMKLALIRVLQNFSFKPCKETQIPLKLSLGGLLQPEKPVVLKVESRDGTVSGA

Row | inhibition at 10 min, 1 µM (CYP1B1) [%] | solubility [1] [µg/mL] | solubility [2] [µg/mL] | solubility [3] [µg/mL] | inhibition (INH) (Cytochrome P450 1B1 [4]) | IC50 (Cytochrome P450 2D6) [µM] | IC50 (Cytochrome P450 1B1 [6]) [nM] | IC50 (Cytochrome P450 1A2) [nM] | IC50 (Cytochrome P450 2C19) [µM] | IC50 (Cytochrome P450 1A1) [nM] | IC50 (Cytochrome P450 1B1 [7]) [nM] | IC50 (Cytochrome P450 2C9) [µM] | IC50 (Cytochrome P450 1B1 [8]) [nM] | IC50 (Cytochrome P450 1B1 [9]) [nM] | IC50 (Cytochrome P450 3A4) [µM] | Compound | inhibition (INH) (Cytochrome P450 1B1 [5])
1 | > 80 | 0.58 (≈ 2.13 µM) | 6.85 (≈ 25.2 µM) | 6.45 (≈ 23.7 µM) | Active |  |  |  |  |  |  |  |  |  |  | O=c1cc(-c2ccccc2)oc2c1ccc1ccccc12 [ALPHA-NAPHTHOFLAVONE] | 
2 |  | 0.45 (≈ 1.74 µM) | 14.5 (≈ 56 µM) | 68.6 (≈ 264 µM) | Active | 10 | 4 | 1200 | > 20 | 742 | 53 | > 20 | 10 | 64 | 18 | O=C(/C=C/c1ccc2ccccc2c1)c1cccnc1 | Not Active
3 |  | 0.27 (≈ 0.933 µM) | 20.1 (≈ 69.4 µM) | 538 (≈ 1860 µM) | Active | 5 | 4 | 1200 | > 20 | 795 | 8 | > 20 | 9 | 65 |  | COc1ccc2cc(C(=O)/C=C/c3cccnc3)ccc2c1 | Not Active

— ChEMBL document CHEMBL4007432, “Discovery and characterization of novel CYP1B1 inhibitors based on heterocyclic chalcones: Overcoming cisplatin resistance in CYP1B1-overexpressing lines” (Eur J Med Chem, 2017)
